In brackets after ≈: the same amount, converted by molar mass. A value given as a limit tells only on which side of the number the result lay.

For series [1], the target named is T1, Sigma non-opioid intracellular receptor 1 (Homo sapiens, UniProt Q99720). As to the kind of experiment: Displacement of [3H]-(+)-pentazocine from human sigma1 receptor expressed in HEK293 cell membranes incubated for 120 mins by liquid scintillation counting method. Details: species or system Cell membrane.
The nature of series [2]: Displacement of [3H]-DTG from sigma2 receptor in guinea pig brain membranes incubated for 120 mins by liquid scintillation counting method. The class given is cell membranes, Cavia porcellus, Cell membrane. A digest of the protocol:
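Guinea pig brain membranes (200 μg) incubated with 10 nM [³H]-DTG in 50 mM Tris-HCl pH 8, σ1R masked with 400 nM (+)-SKF10047, at 25 °C for 120 min. Nonspecific binding defined by 10 μM haloperidol. Filtration, three washes with ice-cold 50 mM Tris-HCl pH 7.4, scintillation counting. Ki given as mean of two determinations.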

Series [3] concerns the target Voltage-gated inwardly rectifying potassium channel KCNH2 (Homo sapiens, UniProt Q12809). In words: Inhibition of human ERG expressed in CHO cells by patch clamp assay. The class given is cell-based.
The species entered for a further series is Cavia porcellus. In words: Displacement of [3H]-DTG from sigma2 receptor in guinea pig brain membranes at 1 uM incubated for 120 mins by liquid scintillation counting method relative to control. Particulars: Cell membrane.
The subject of series [4] is Mus musculus. In words: Analgesic activity in orally dosed mouse model of intraplantar capsaicin-induced mechanical hypersensitivity-induced pain assessed as reduction in mechanical hypersensitivity. The class given is functional. Particulars: po.
A short description of series [5]: Permeability in human Caco-2 cells. Format: ADME, cell-based. Particulars: read-out: permeability.
The nature of series [6]: AUC (0 to infinity) in CD1 mouse at 10 mg/kg, po by HPLC-MS/MS analysis. Further details: time infinity, route oral, dose 10 mg/kg. The class given is ADME, organism-based. Particulars: in vivo. A digest of the protocol:
(§1)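 Male CD1 mice (25−30 g), groups of 16, given 10 mg/kg orally in 0.5% hydroxypropyl methylcellulose or 1 mg/kg iv in saline. Blood drawn at several times (saphenous vein or intracardiac puncture) into heparinized tubes. Plasma spun at 4 °C, stored at −80 °C, protein-precipitated and assayed by HPLC-MS/MS. Parameters from noncompartmental analysis of concentration−time curves; clearance expressed as % liver blood flow.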

Series [7] can be described thus: Volume of distribution at steady state in CD1 mouse at 10 mg/kg, po by HPLC-MS/MS analysis. The class given is ADME, organism-based. Conditions: in vivo. In a few lines: as §1
Series [8] in a line: Elimination half life in CD1 mouse at 10 mg/kg, po by HPLC-MS/MS analysis. The class given is ADME, organism-based. Particulars: in vivo, read-out: beta t1/2 (converted). A digest of the protocol: as §1
A short description of series [9]: Clearance in CD1 mouse at 10 mg/kg, po by HPLC-MS/MS analysis relative to liver blood flow. The class given is ADME, organism-based. Particulars: in vivo.
The nature of series [10]: Volume of distribution at steady state in Wistar rat at 10 mg/kg, po by HPLC-MS/MS analysis. The class given is ADME, organism-based. Particulars: in vivo. A digest of the protocol: (§2)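 Male Wistar rats (250−300 g), groups of two, dosed orally at 10 mg/kg in 0.5% hydroxypropyl methylcellulose or iv at 1 mg/kg in saline. Serial blood into heparinized tubes (saphenous vein or cardiac puncture). Plasma kept at −80 °C and measured by HPLC-MS/MS after protein precipitation. Noncompartmental analysis gave parameters; clearance given as % liver blood flow.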

The nature of series [11]: Clearance in Wistar rat at 10 mg/kg, po by HPLC-MS/MS analysis relative to liver blood flow. Format: ADME, organism-based. Conditions: in vivo.
Series [12] can be described thus: Lipophilicity, logP of compound. Particulars: octanol/water. The class given is physicochemical. In a few lines: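 Log P determined by a pHmetric technique on a GlpKa or Sirius-T3 instrument.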
For series [13], the target named is T1, Sigma non-opioid intracellular receptor 1. As to the kind of experiment: Antagonist activity at human sigma1 receptor expressed in HEK293 cell membranes assessed as ratio of Ki without phenytoin/Ki with phenytoin by [3H]-(+)-pentazocine displacement assay. Particulars: Cell membrane, filed as antagonist.
A further series relates to HepG2. In words: Toxicity in human HepG2 cells assessed as reduction in cell viability up to 100 uM by MTT assay. The class given is cell-based. In a few lines:
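HepG2 cells exposed to compound at up to 100 μM; viability read by MTT assay.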

Series [14] in a line: Genotoxicity in Salmonella typhimurium by Ames test. The class given is toxicity. Particulars: salmonella enterica subsp. enterica serovar typhimurium.
Series [15] can be described thus: Oral bioavailability in Wistar rat at 10 mg/kg by HPLC-MS/MS analysis. Format: ADME, organism-based. Conditions: in vivo. In a few lines:
as §2

The nature of series [16]: Cmax in Wistar rat at 10 mg/kg, po by HPLC-MS/MS analysis. Further details: route oral, dose 10 mg/kg. Conditions: in vivo. Format: ADME, organism-based. A digest of the protocol:
as §2

A short description of series [17]: Induction of CYP450 expression in human HepaRG cells at 50 uM. The class given is ADME, cell-based. A digest of the protocol: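 HepaRG cells exposed to compound at concentrations up to 50 μM; CYP induction assessed.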
A short description of series [18]: Cmax in CD1 mouse at 10 mg/kg, po by HPLC-MS/MS analysis. The class given is ADME, organism-based. Further details: route oral, dose 10 mg/kg. Particulars: in vivo. A digest of the protocol: as §1
Series [19] in a line: AUC (0 to infinity) in Wistar rat at 10 mg/kg, po by HPLC-MS/MS analysis. Details: route oral, time infinity, dose 10 mg/kg. The class given is ADME, organism-based. Particulars: in vivo. A digest of the protocol:
as §2

For series [20], the system named is Mus musculus. As to the kind of experiment: Analgesic activity in orally dosed mouse model of […]-induced mechanical hypersensitivity-induced pain assessed as reduction in mechanical hypersensitivity at 80 mg/kg, po. The class given is functional. Further details: scale not given: the % may be the effect or the level left.
Series [21] in a line: Oral bioavailability in CD1 mouse at 10 mg/kg by HPLC-MS/MS analysis. The class given is ADME, organism-based. Conditions: in vivo. In a few lines:
as §1

Series [22] is described as follows: Elimination half life in Wistar rat at 10 mg/kg, po by HPLC-MS/MS analysis. Format: ADME, organism-based. Particulars: in vivo, read-out: beta t1/2 (converted). A digest of the protocol:
as §2

Series [23] can be described thus: Thermodynamic solubility in pH 7.4 buffer. Format: physicochemical. Conditions: read-out: Therm_solubility.
A short description of series [24]: Aqueous solubility of compound. The class given is physicochemical.
A short description of series [25]: Thermodynamic solubility in pH 2 buffer. Format: physicochemical. Particulars: read-out: Therm_solubility.

T1 sequence (Q99720 whole entry): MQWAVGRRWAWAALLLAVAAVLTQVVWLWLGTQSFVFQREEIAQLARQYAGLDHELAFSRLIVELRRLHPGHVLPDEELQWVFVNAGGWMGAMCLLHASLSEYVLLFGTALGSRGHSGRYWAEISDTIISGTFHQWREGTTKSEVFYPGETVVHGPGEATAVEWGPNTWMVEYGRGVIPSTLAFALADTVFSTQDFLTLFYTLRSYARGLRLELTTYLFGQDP
Chain of Voltage-gated inwardly rectifying potassium channel KCNH2 (Q12809 whole entry): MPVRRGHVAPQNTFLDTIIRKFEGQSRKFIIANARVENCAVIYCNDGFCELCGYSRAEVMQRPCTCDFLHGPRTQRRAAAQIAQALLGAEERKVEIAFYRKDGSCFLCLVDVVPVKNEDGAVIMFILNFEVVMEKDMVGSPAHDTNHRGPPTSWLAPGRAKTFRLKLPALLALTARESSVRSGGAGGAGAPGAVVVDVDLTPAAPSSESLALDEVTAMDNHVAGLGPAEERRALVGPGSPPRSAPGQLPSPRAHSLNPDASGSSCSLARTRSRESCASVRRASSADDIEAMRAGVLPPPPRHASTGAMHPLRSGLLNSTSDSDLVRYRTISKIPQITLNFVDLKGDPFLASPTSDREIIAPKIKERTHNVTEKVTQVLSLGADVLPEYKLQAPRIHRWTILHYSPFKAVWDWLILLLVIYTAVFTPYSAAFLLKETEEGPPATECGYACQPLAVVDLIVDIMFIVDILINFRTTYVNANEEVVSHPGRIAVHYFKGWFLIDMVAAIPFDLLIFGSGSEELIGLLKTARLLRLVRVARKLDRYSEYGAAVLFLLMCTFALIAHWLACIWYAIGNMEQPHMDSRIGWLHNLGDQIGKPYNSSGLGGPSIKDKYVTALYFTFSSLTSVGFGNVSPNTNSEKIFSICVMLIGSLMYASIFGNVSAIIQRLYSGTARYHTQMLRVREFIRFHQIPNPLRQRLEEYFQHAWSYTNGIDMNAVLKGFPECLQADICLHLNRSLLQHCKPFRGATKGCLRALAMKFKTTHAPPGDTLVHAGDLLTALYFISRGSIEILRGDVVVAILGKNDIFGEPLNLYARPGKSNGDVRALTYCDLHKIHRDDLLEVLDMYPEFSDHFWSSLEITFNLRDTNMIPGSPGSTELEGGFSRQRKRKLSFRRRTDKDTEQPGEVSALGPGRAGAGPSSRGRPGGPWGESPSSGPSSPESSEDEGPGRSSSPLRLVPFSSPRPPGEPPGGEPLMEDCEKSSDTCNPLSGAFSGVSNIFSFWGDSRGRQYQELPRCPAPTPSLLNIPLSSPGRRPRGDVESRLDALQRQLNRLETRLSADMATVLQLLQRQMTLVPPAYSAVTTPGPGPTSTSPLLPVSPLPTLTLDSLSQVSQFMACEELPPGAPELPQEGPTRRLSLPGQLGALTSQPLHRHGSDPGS

For the compound `Cc1cc(COCCN2CCCC2)nn1-c1ccc(Cl)c(Cl)c1`, the inhibition constant (Ki) came out at 6 nM in [1] and 27 nM in [2]. In series [3], this compound returned an IC50 of 5.12 µM.

With `CC(=O)N1CCN(CCCOCc2cc(C)n(-c3ccc(Cl)c(Cl)c3)n2)CC1`, the Ki in series [1] was 9 nM; in series [2], above 1000 nM. The compound also returned an IC50 in [3] of 4.08 µM. In the series filed under Cavia porcellus, this compound had an inhibition below 50%.

In series [2], `Cc1ccccc1NC(=N)Nc1ccccc1C` [DITOLYLGUANIDINE] yielded a Ki of 23 nM.

Turning to `Cc1cc(COCCN2CCOCC2)nn1C1CCCC1`, the figures for the inhibition constant Ki in [1] and in series [2] were 240 nM and above 10000 nM, respectively.

On to `Cc1cc(CCCN2CCOCC2)nn1-c1ccc(Cl)c(Cl)c1`, for which the inhibition constant Ki in series [1] was found to be 5 nM; in [2], 232 nM.

Regarding `CC(=O)N1CCN(CCOCc2ccn(-c3ccc(F)c(F)c3)n2)CC1.Cl`, the Ki was 22 nM in series [1] and above 10000 nM in [2]. Besides, the ED50 with Mus musculus [4] was 33 mg/kg. Further, the Papp in [5] was 51.5 ×10⁻⁶ cm/s. The values for the AUC(0-inf) in [6] and in series [19] were 1430 ng·h/mL and 2640 ng·h/mL, respectively. Further, the Vdss is 4.4 L/kg in series [7] and 1.2 L/kg in [10]. Further, the half-life in series [8] is 204 min; in series [22], below 60 min. The CL in [9] is recorded as 89%; in series [11], 70%. Further, in [12], the logP was 1.7. In series [13], the Ratio Ki turned out to be 0.9. The Activity result with HepG2 is “Non-Toxic”; in series [14], “Non-Toxic”; in [17] it was “Non-Toxic”; in the series on Mus musculus [20], 95%. Further, the figures for the bioavailability in series [15] and in [21] were 60% and 69%, respectively. Moreover, the Cmax in series [16] was 1180 ng/mL; in series [18], 771 ng/mL. The IC50 in series [3] is above 10 µM.

With `CC(C)=CCN1CC[C@]2(C)c3cc(O)ccc3C[C@H]1[C@H]2C` [(+)-PENTAZOCINE], the Ki in series [2] was 719 nM.

Regarding `Cc1cc(COCCN2CCCCC2)nn1-c1ccc(Cl)c(Cl)c1`, the Ki in [1] was determined as 2 nM; in series [2] it was 28 nM.

On to `Cc1cc(CCCCN2CCOCC2)nn1-c1ccc(Cl)c(Cl)c1`, for which the results for the Ki in [1] and in series [2] were 9 nM and 116 nM, respectively.

With `CC(=O)N1CCN(CCOCc2cc(C)n(-c3ccc(F)c(F)c3)n2)CC1`, the results for the Ki in series [1] and in series [2] were 58 nM and above 10000 nM, respectively. In series [3], this compound registered an IC50 above 10 µM.

For the compound `Cc1cc(COCCN2CCOCC2)nn1-c1ccc2ccccc2c1`, the Ki was 209 nM in series [1] and above 1000 nM in series [2]. Also, the inhibition in the series filed under Cavia porcellus is below 50%.

In turn, `O=C(CCCN1CCC(O)(c2ccc(Cl)cc2)CC1)c1ccc(F)cc1` [HALOPERIDOL] displayed a Ki in series [2] of 22 nM.

As to `Cc1cc(COCCN2C[C@@H](C)O[C@@H](C)C2)nn1-c1ccc(Cl)c(Cl)c1`, the Ki is 3 nM in series [1] and 180 nM in series [2].

In the case of `CC(=O)N1CCN(CCOCc2cc(C)n(-c3ccc(Cl)c(Cl)c3)n2)CC1`, the Ki in [1] was 15 nM; in series [2], above 1000 nM. In [3], this compound registered an IC50 above 10 µM. Also, in the series filed under Cavia porcellus, the inhibition is below 50%.

With `Cc1cc(COCCN2CCNCC2)nn1-c1ccc(Cl)c(Cl)c1`, the affinity in [1] corresponds to a Ki of 278 nM.

As for `Cc1cc(COCCN2CCOCC2)nn1-c1ccc(Cl)c(Cl)c1`, the Ki in series [1] came to 14 nM; in series [2] it was 399 nM.

`Clc1ccc(-n2ccc(COCCN3CCOCC3)n2)cc1Cl`: the Ki stood at 2 nM in [1] and 137 nM in series [2].

As for `Cc1cc(OCCN2CCOCC2)nn1-c1ccc2ccccc2c1`, the solubility thermodynamic in series [23] and in series [25] was 230 µg/mL (≈ 682 µM) throughout. Further, the AUC(0-inf) in [6] amounted to 958 ng·h/mL; in series [19] it was 428 ng·h/mL. Further, the Vdss in [7] worked out at 2.2 L/kg; in series [10], 2.9 L/kg. For the same compound, the half-life is 42 min in series [8] and 72 min in [22]. This compound returned a Ki in series [2] above 1000 nM. Also, the values for the CL in series [9] and in series [11] were 65% and 109%, respectively. Also, the bioavailability in series [15] stood at 15%; in series [21] it was 34%. In series [24], the solubility was 200 µg/mL (≈ 593 µM). Also, the Cmax in series [16] came out at 301 ng/mL; in series [18], 622 ng/mL. Besides, the inhibition in the series filed under Cavia porcellus is below 50%. In addition, in the series on Mus musculus [20], the Activity worked out at 54%.

The values above are taken from ChEMBL document CHEMBL4699658, “EST64454: a Highly Soluble σ Receptor Antagonist Clinical Candidate for Pain Management” (J Med Chem, 2020).
